Active and inactive are the calls of the source. The rule behind the calls is not given here.
Key:
Peritoneal macrophage [1] = assay: Antiinflammatory activity in C57BL/6 mouse primary peritoneal macrophages assessed as inhibition of LPS-induced TNFalpha production at 10 uM preincubated for 30 mins followed by LPS stimulation and measured after 24 hrs by sandwich ELISA relative to control; format: functional; conditions: C57BL/6, Peritoneal macrophage
Summary of the method: (§1)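 Thioglycollate-elicited mouse peritoneal macrophages in RPMI-1640/10% FBS. Compound pretreatment for 30 min (10 μM for single-point screening, graded concentrations for dose-response), then 0.5 μg/mL LPS for 24 h. TNF-α and IL-6 in culture medium measured by sandwich ELISA and normalized to total protein in cell lysates; n = 3.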

Mus musculus [2] = assay: Antiinflammatory activity in LPS-induced C57BL/6 mouse model of acute lung injury assessed as reduction in macrophage infiltration by measuring CD68 expression at 10 to 20 mg/kg/day, po for 3 days followed by LPS-stimulation measured after 6 hrs by immunohistochemistry; format: functional, organism-based
Summary of the method: (§2)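 Male C57BL/6 mice (18–22 g) randomized to four groups. Compound given orally in 0.5% CMC-Na at 10 or 20 mg/kg/day for 3 consecutive days; controls received vehicle. LPS challenge; killed 6 h later. Left-lung BALF (saline 3 × 0.5 mL) centrifuged at 1000 rpm, 10 min, 4 °C: supernatant used for protein and ELISA TNF-α/IL-6, pellet for total cell count. Serum cytokines also measured by ELISA. Wet/dry ratio from middle right lobe dried at 65 °C for 72 h. Lung sections (5 μm) stained with H&E or for CD68 by IHC (citrate antigen retrieval, pH 6.5; DAB detection); n = 3.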

Mus musculus [3] = assay: Antiinflammatory activity in oral dosed LPS-induced C57BL/6 mouse model of acute lung injury assessed as reduction in IL-6 mRNA expression in lung tissue after 6 hrs by qRT-PCR analysis; format: functional, organism-based
Summary of the method: (§3)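 Male C57BL/6 mice dosed orally with compound (10 or 20 mg/kg/day in 0.5% CMC-Na, 3 days), then LPS challenge. Lungs harvested 6 h later; RNA extracted with TRIZOL and TNF-α, IL-6, ICAM-1, VCAM-1 and MCP-1 mRNA measured by qRT-PCR.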

Mus musculus [4] = assay: Antiinflammatory activity in oral dosed LPS-induced C57BL/6 mouse model of acute lung injury assessed as reduction in TNFalpha levels in BALF for 3 days followed by LPS-stimulation measured after 6 hrs; format: functional, organism-based; summary of the method: as §2
Peritoneal macrophage [5] = assay: Antiinflammatory activity in C57BL/6 mouse primary peritoneal macrophages assessed as inhibition of LPS-induced IL-6 production at 10 uM preincubated for 30 mins followed by LPS stimulation and measured after 24 hrs by sandwich ELISA relative to control; format: functional; conditions: C57BL/6, Peritoneal macrophage; summary of the method: as §1
BEAS-2B = assay: Cytotoxicity against human BEAS2B cells up to 50 uM; format: cell-based
Summary of the method: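 BEAS-2B cells pretreated with compound at graded concentrations up to 50 μM for 30 min, then incubated without LPS for 24 h; compared against a DMSO group; n = 3.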

Peritoneal macrophage [6] = assay: Antiinflammatory activity in C57BL/6 mouse primary peritoneal macrophages assessed as inhibition of LPS-induced ICAM1 mRNA expression preincubated for 30 mins followed by LPS stimulation and measured after 6 hrs by qRT-PCR analysis; format: functional, cell-based
Summary of the method: (§4)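 Thioglycollate-elicited peritoneal macrophages (C57BL/6 mice, 3 mL 6% thioglycollate i.p.), harvested by PBS/30 μM EDTA lavage, cultured in RPMI-1640 with 10% FBS at 37 °C, 5% CO2. Pretreatment with compound at graded concentrations for 30 min, then LPS for 6 h. TRIZOL RNA extraction; qRT-PCR with values normalized to β-actin mRNA.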

Mus musculus [7] = assay: Antiinflammatory activity in oral dosed LPS-induced C57BL/6 mouse model of acute lung injury assessed as reduction in TNF-alpha mRNA expression in lung tissue after 6 hrs by qRT-PCR analysis; format: functional, organism-based; summary of the method: as §3
Mus musculus [8] = assay: Antiinflammatory activity in LPS-induced C57BL/6 mouse model of acute lung edema assessed as decrease in lung wet/dry ratio at 20 mg/kg/day, po for 3 days followed by LPS-stimulation measured after 6 hrs; format: functional, organism-based; summary of the method: as §2
Peritoneal macrophage [9] = assay: Antiinflammatory activity in C57BL/6 mouse primary peritoneal macrophages assessed as inhibition of LPS-induced MCP1 mRNA expression preincubated for 30 mins followed by LPS stimulation and measured after 6 hrs by qRT-PCR analysis; format: functional, cell-based; summary of the method: as §4
Mus musculus [10] = assay: Antiinflammatory activity in LPS-induced C57BL/6 mouse model of acute lung injury assessed as reduction in total cells in BALF at 10 to 20 mg/kg/day, po for 3 days followed by LPS-stimulation measured after 6 hrs by cell counting based method; format: functional, organism-based; summary of the method: as §2
Peritoneal macrophage [11] = assay: Antiinflammatory activity in C57BL/6 mouse primary peritoneal macrophages assessed as inhibition of LPS-induced TNFalpha production preincubated for 30 mins followed by LPS stimulation and measured after 24 hrs by sandwich ELISA; format: functional, cell-based; summary of the method: as §1
Mus musculus [12] = assay: Antiinflammatory activity in oral dosed LPS-induced C57BL/6 mouse model of acute lung injury assessed as reduction in ICAM-1 mRNA expression in lung tissue after 6 hrs by qRT-PCR analysis; format: functional, organism-based; summary of the method: as §3
[13] = Stability of compound in pH 7.4 phosphate buffer at 20 uM measured up to 25 mins by UV-VIS spectroscopy; format: physicochemical; conditions: pH 7.4, 25 min
Mus musculus [14] = species on record: Mus musculus; assay: Inhibition of MAPK in C57BL/6 mouse primary peritoneal macrophages assessed as reduction in JNK phosphorylation at 10 uM preincubated for 30 mins followed by LPS-stimulation measured after 20 mins by Western blot analysis
Summary of the method: (§5)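 Peritoneal macrophages pretreated with vehicle (DMSO) or 10 μM compound for 30 min, then 0.5 μg/mL LPS for 20 min. Total protein run on 10% SDS-PAGE and blotted to PVDF. p-JNK/JNK, p-p38/p38 and p-ERK/ERK detected by western blot and quantified by densitometry; n = 3.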

Mus musculus [15] = assay: Antiinflammatory activity in LPS-induced C57BL/6 mouse model of acute lung injury assessed as restoration of normal alveolar structure at 10 to 20 mg/kg/day, po for 3 days followed by LPS-stimulation measured after 6 hrs by haematoxylin and eosin staining-based light microscopic analysis; format: functional, organism-based; summary of the method: as §2
Mus musculus [16] = assay: Antiinflammatory activity in LPS-induced C57BL/6 mouse model of acute lung injury assessed as reduction in total protein levels in BALF at 10 to 20 mg/kg/day, po for 3 days followed by LPS-stimulation measured after 6 hrs; format: functional, organism-based; summary of the method: as §2
Mus musculus [17] = assay: Antiinflammatory activity in oral dosed LPS-induced C57BL/6 mouse model of acute lung injury assessed as reduction in TNFalpha levels in serum for 3 days followed by LPS-stimulation measured after 6 hrs; format: functional, organism-based; summary of the method: as §2
Mus musculus [18] = assay: Antiinflammatory activity in oral dosed LPS-induced C57BL/6 mouse model of acute lung injury assessed as reduction in VCAM-1 mRNA expression in lung tissue after 6 hrs by qRT-PCR analysis; format: functional, organism-based; summary of the method: as §3
Peritoneal macrophage [19] = assay: Antiinflammatory activity in C57BL/6 mouse primary peritoneal macrophages assessed as inhibition of LPS-induced IL-6 mRNA expression preincubated for 30 mins followed by LPS stimulation and measured after 6 hrs by qRT-PCR analysis; format: functional, cell-based; summary of the method: as §4
Peritoneal macrophage [20] = assay: Antiinflammatory activity in C57BL/6 mouse primary peritoneal macrophages assessed as inhibition of LPS-induced VCAM1 mRNA expression preincubated for 30 mins followed by LPS stimulation and measured after 6 hrs by qRT-PCR analysis; format: functional, cell-based; summary of the method: as §4
Peritoneal macrophage [21] = assay: Antiinflammatory activity in C57BL/6 mouse primary peritoneal macrophages assessed as inhibition of LPS-induced IL-6 production preincubated for 30 mins followed by LPS stimulation and measured after 24 hrs by sandwich ELISA; format: functional, cell-based; summary of the method: as §1
Mus musculus [22] = species on record: Mus musculus; assay: Inhibition of MAPK in C57BL/6 mouse primary peritoneal macrophages assessed as reduction in P38 phosphorylation at 10 uM preincubated for 30 mins followed by LPS-stimulation measured after 20 mins by Western blot analysis; summary of the method: as §5
Mus musculus [23] = species on record: Mus musculus; assay: Inhibition of MAPK in C57BL/6 mouse primary peritoneal macrophages assessed as reduction in ERK phosphorylation at 10 uM preincubated for 30 mins followed by LPS-stimulation measured after 20 mins by Western blot analysis; summary of the method: as §5
Mus musculus [24] = assay: Antiinflammatory activity in oral dosed LPS-induced C57BL/6 mouse model of acute lung injury assessed as reduction in IL-6 levels in BALF for 3 days followed by LPS-stimulation measured after 6 hrs; format: functional, organism-based; summary of the method: as §2
Mus musculus [25] = assay: Antiinflammatory activity in oral dosed LPS-induced C57BL/6 mouse model of acute lung injury assessed as reduction in IL-6 levels in serum for 3 days followed by LPS-stimulation measured after 6 hrs; format: functional, organism-based; summary of the method: as §2
Peritoneal macrophage [26] = assay: Antiinflammatory activity in C57BL/6 mouse primary peritoneal macrophages assessed as inhibition of LPS-induced TNFalpha mRNA expression preincubated for 30 mins followed by LPS stimulation and measured after 6 hrs by qRT-PCR analysis; format: functional, cell-based; summary of the method: as §4
Mus musculus [27] = assay: Antiinflammatory activity in oral dosed LPS-induced C57BL/6 mouse model of acute lung injury assessed as reduction in MCP-1 mRNA expression in lung tissue after 6 hrs by qRT-PCR analysis; format: functional, organism-based; summary of the method: as §3

IC50 (Peritoneal macrophage [11]; C57BL/6, Peritoneal macrophage): 1230 nM | Stability [13]: Stable | inhibition (Mus musculus [14]): Active | IC50 (Peritoneal macrophage [21]; C57BL/6, Peritoneal macrophage): 702 nM | inhibition (Mus musculus [22]): Active | inhibition (Mus musculus [23]): Active
Compound: O=C(Nc1ccc2c(c1)CCC2)c1cc(O)c(O)c(O)c1
inhibition at 10 µM (Peritoneal macrophage [1]): 72.2% | Activity (Mus musculus [2]): Active | Activity (Mus musculus [3]): Active | inhibition (Mus musculus [4]): Dose-dependent effect | inhibition at 10 µM (Peritoneal macrophage [5]): 89% | Activity (BEAS-2B): Non-Toxic | inhibition (Peritoneal macrophage [6]): Dose-dependent effect | Activity (Mus musculus [7]): Active | Activity (Mus musculus [8]): Active | inhibition (Peritoneal macrophage [9]): Dose-dependent effect | Activity (Mus musculus [10]): Active | inhibition (Peritoneal macrophage [11]): Dose-dependent effect | Activity (Mus musculus [12]): Active | Activity (Mus musculus [15]): Active | Activity (Mus musculus [16]): Active | inhibition (Mus musculus [17]): Dose-dependent effect | Activity (Mus musculus [18]): Active | inhibition (Peritoneal macrophage [19]): Dose-dependent effect | inhibition (Peritoneal macrophage [20]): Dose-dependent effect | inhibition (Peritoneal macrophage [21]): Dose-dependent effect | inhibition (Mus musculus [24]): Dose-dependent effect | inhibition (Mus musculus [25]): Dose-dependent effect | inhibition (Peritoneal macrophage [26]): Dose-dependent effect | Activity (Mus musculus [27]): Active

Reference: ChEMBL document CHEMBL4396951, “Optimization and anti-inflammatory evaluation of methyl gallate derivatives as a myeloid differentiation protein 2 inhibitor” (Bioorg Med Chem, 2019)
